# FN deposit inh = fibronectin deposition inhibition. hit rate 0.086% among 350,000. inhibition, % at 12.6 µM. AH1F fibroblasts, Alexa488-fibronectin deposition fluorescence, overnight. AID 743247;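 active = mean inhibition across replicates of 30% or more, regardless of how many single replicates reach that level; inconclusive = mean under 30% yet at least half of replicates reach 30%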;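 note: positive control wells lacked labelled fibronectin entirely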
#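 Material: AH1F fibroblast monolayer depositing Alexa488-labelled fibronectin into matrix / Amount: 10000 AH1F cells per well / Signal: fluorescence 485/525 nm / Medium: DMEM, 2% serum / Compound: single dose, pinned / Incubation: 1 h cell adhesion before compound, then overnight fibronectin incubation / Reagent: Alexa488-FN, 24 nM final / Read-out: inhibition of fibronectin deposition signal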
# ERp5 block = blocks human ERp5 reductase activity on insulin. inhibition, % at 9.99 µM. hit rate 0.05% among 350,000. ERp5 insulin aggregation, absorbance 650 nm, 90 min. Q15084. AID 651711;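 active = mean replicate inhibition above about 25%, with every replicate also reaching it, limit read from the data, passing the limit was not always enough; inconclusive = only one of those two criteria met; inactive = neither criterion met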
# AF4-AF9 inh = blocks AF4 peptide binding to human AF9 | P42568 | AlphaScreen, biotin-AF4 peptide binding to FLAG-AF9 | inhibition, % at 10 µM | hit rate 0.47% among 350,000;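 active = every replicate reaching a set inhibition limit, whatever the replicate mean, cut at about 25% in these data; inconclusive = mean inhibition reaches that limit but some replicates miss it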;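 note: 0% = plate neutral control median and 100% = total signal loss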
# PDI turbidity = PDI (human) enzyme inhibition; PDI insulin aggregation turbidity, A650, 90 min; inhibition, % at 10 µM; hit rate 0.052% among 350,000; AID 588391;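 active = mean inhibition across replicates of 30% or more, whatever share of single replicates reach that level; inconclusive = mean inhibition below 30% while every single replicate reaches 30%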
# Target sequence (P07237 whole entry, looked up): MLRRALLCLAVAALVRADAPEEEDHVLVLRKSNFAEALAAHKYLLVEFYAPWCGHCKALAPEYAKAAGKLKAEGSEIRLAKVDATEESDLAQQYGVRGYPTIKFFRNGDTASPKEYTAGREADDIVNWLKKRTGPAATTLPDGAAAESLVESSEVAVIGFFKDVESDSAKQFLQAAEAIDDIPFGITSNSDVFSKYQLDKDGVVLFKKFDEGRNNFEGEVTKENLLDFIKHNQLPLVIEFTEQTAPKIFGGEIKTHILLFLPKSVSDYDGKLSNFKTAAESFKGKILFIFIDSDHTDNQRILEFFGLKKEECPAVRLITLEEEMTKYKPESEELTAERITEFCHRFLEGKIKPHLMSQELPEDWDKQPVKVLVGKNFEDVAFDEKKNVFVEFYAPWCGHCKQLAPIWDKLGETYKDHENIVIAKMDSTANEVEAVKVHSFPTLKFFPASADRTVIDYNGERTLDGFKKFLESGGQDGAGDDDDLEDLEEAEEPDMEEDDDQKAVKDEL
# SIRT5 inh = sirtuin-5 (human) deacylase inhibition | Q9NXA8 | inhibition, % at 15 µM | hit rate 1.1% among 330,000 | AID 652115 | Purified SirT5, succinyl-peptide AMC, trypsin-coupled fluorescence; in the data active = inhibition above about 15%; inconclusive = no clear call, values can overlap the other calls
# Alpha interfer = AlphaScreen signal interference counter-screen hit. shares compounds with AF4-AF9 inh. signal luminescence. AC50, µM (top dose mostly 12 µM), for the others: top-dose activity change, negative = inhibition. hit rate 45% among 530; cut-off not given, nearly all actives have AC50 up to about 14 µM
# Active calls of the source: *; ? = inconclusive; / = no result given. Shown are actives, neighbours in structure and some others; about 1.3% of the full set was active somewhere.
SMILES,FN deposit inh,ERp5 block,AF4-AF9 inh,PDI turbidity,SIRT5 inh,Alpha interfer
C[C@@H]1CN([C@@H](C)CO)C(=O)c2cccc(NC(=O)Nc3ccc4c(c3)OCO4)c2O[C@H]1CN(C)CC1CCCCC1,1,-2,7,/,8,/
N#Cc1nc(-c2cccs2)oc1N1CCN(Cc2ccccc2)CC1,/,3,31*,-3,-4,-27%
CN(C)CC/C=C1/c2ccc(F)cc2Sc2ccc(Cl)cc21,16,-2,36*,3,0,-31%
COc1ccc(O)c(/C=N/Nc2nc3ccccc3[nH]2)c1,2,-3,17,-3,8,/
Cc1cc(N/C=C(\C#N)S(=O)(=O)c2ccccc2Cl)nc(C)n1,0,1,/,11,-2,/
CN(C)c1ccc(C=c2c3ccccc3n3c2c2ccccc2[n+]3C)cc1,0,0,51*,-3,0,3.5µM*
COc1cc(/C=N/NC(=Nc2ccc(C)cc2)c2nc3ccccc3s2)ccc1O,-7,/,/,-1,/,/
CCOc1cc(N2CCOCC2)c(OCC)cc1NC(=O)c1ccc2ccccc2n1,-16,3,38*,9,-1,-31%
CC(=O)N1CC(C)Oc2ccc(S(=O)(=O)NC(CC(=O)O)c3cc(C)ccc3C)cc21 (stereo unspecified),10,-4,-5,18,-3,/
O=S(=O)(c1ccc(Cl)cc1)N(CCCN1CCOCC1)Cc1cccs1,-6,-2,1,-4,-1,/
C#CCOCCOCCOCCNc1nc(N2CCN(C(=O)[C@H](CCCCN)n3cc(CN)nn3)CC2)nc(N2CCN(C(=O)[C@H](CCCN=C(N)N)n3cc(C(N)[C@H](C)CC)nn3)CC2)n1 (stereo partly specified),7,-1,45*,8,/,-10%
CCC(=O)N(C)C[C@H]1Oc2cc(C#Cc3ccncc3)ccc2S(=O)(=O)N([C@@H](C)CO)C[C@@H]1C,/,3,?,/,8,-18%
COCC(=O)OCC(=O)N1N=C(c2ccc(Cl)cc2)CC1c1ccco1 (stereo unspecified),0,3,-2,-8,-1,/
CC(=O)Nc1ccc(NC(=O)CSc2nnc(-c3ccco3)o2)cc1,3,-5,-8,-2,-1,/
CC(C)C#Cc1cnc2c(c1)C(=O)N([C@@H](C)CO)C[C@@H](C)[C@H](CN(C)C(=O)CN1CCOCC1)O2,-11,-5,-5,/,-2,/
COc1cc(OC)c2c(-c3ccccc3)cc(=O)oc2c1C(CCN1CCOCC1)c1ccc(N(C)C)cc1 (stereo unspecified),-11,3,39*,18,-2,-20%
CN(C)CC/C=C1\c2ccc(F)cc2Sc2cc(F)c(Cl)cc21,-13,-5,46*,-27,0,-42%
Oc1c(C(Nc2cccc(C(F)(F)F)c2)c2ccncc2)ccc2cccnc12 (stereo unspecified),-5,3,33*,3,0,4.8µM*
Cc1ncc(CO)c(/C=N/NC(=S)Nc2ccc(Cl)c(Cl)c2)c1O,2,1,30*,2,0,13µM*
O=c1c(Oc2ccccc2Br)c(C(F)(F)F)oc2c(CN3CCCC3)c(O)ccc12,-3,/,/,0,/,/
COc1cc(OC)c2c(c1C(CCN1CCOCC1)c1ccc(N(C)C)cc1)OC(=O)CC2c1ccc(N(C)C)cc1 (stereo unspecified),-6,2,65*,2,0,13µM*
C#CCOCCOCCOCCNc1nc(N2CCN(C(=O)[C@H](CCCCN)n3cc(CN)nn3)CC2)nc(N2CCN(C(=O)[C@H](CC(N)=O)n3cc(C(N)[C@H](C)CC)nn3)CC2)n1 (stereo partly specified),3,4,?,10,/,-13%
CN1CCN(c2ccc(S(=O)(=O)N3CCCCC3)cc2NC(=O)/C=C/c2ccc(Cl)c([N+](=O)[O-])c2)CC1,-5,2,?,2,6,2%
C#CCOCCOCCOCCNc1nc(N2CCN(C(=O)[C@H](CCCCN)n3cc([C@@H](N)C(C)CC)nn3)CC2)nc(N2CCN(C(=O)[C@H](CCCCN)n3cc([C@@H](N)CC(C)C)nn3)CC2)n1 (stereo partly specified),-1,0,56*,3,/,-3%
Cc1ccc(C)c(S(=O)(=O)N2CCN(Cc3ccc(O)c4ncccc34)CC2)c1,-2,-6,82*,11,8,-31%
SMILES,FN deposit inh,ERp5 block,AF4-AF9 inh,PDI turbidity,SIRT5 inh,Alpha interfer
O=C(Cn1nc(CNc2ccc(Cl)cc2)[n+]2c1CCCCC2)c1ccc(Br)cc1,-7,/,/,6,/,/
CCOc1ccc(N=c2scc(-c3ccccc3)n2CCO)cc1,/,-1,2,1,-1,/
CN(C)C(CNC(C(=O)Nc1ccc([N+](=O)[O-])cc1Br)c1ccccc1)c1ccccc1 (stereo unspecified),-3,19,35*,-3,-1,-23%
O=C(C[n+]1ccccc1)N/N=C/c1ccccc1[N+](=O)[O-],-13,-4,0,15,0,/
COc1ccc(NCc2nn(CC(=O)c3ccc(Br)cc3)c3[n+]2CCCCC3)cc1,2,-2,30*,0,2,-43%
O=C(Nc1ccccc1)N1CC(=O)N2[C@H](CO)[C@@H](c3ccc(C#CC4CCCC4)cc3)[C@H]2C1,1,1,5,/,2,/
CC1CCC2(CC1)NC(=O)N(CC(=O)Nc1ccc(N3CCOCC3)cc1)C2=O (stereo unspecified),/,5,15,-4,-5,/
CCN(Cc1ccccc1)c1ccc(/C=N/N=C(N)N)cc1,5,2,53*,16,-4,10µM*
C[C@@H](O)C#Cc1ccc2c(c1)O[C@H](CN(C)C(=O)Nc1ccccc1)[C@@H](C)CN([C@@H](C)CO)S2(=O)=O,1,-3,-1,2,-2,/
CN(C)c1ccc(C=c2c3cc(O)ccc3n3c2cc(-c2ccccc2)[n+]3C)cc1,9,-5,78*,0,3,2.5µM*
COc1ccc(NC(=O)N[C@@H](CCSC)C(=O)O)cc1Cl,/,/,/,13,/,/
COc1ccc2nc3ccccc3nc2c1N,5,1,?,2,-1,12µM*
